Measured values from ChEMBL document CHEMBL5724801, “EUbOPEN Chemogenomics Library - Multiplex” (2024).
Where “and” joins values, the source holds several entries; their conditions need not be identical. Equal values may be shown once.

System: U2OS
Test: Multiplex assay against U2OS
Assay type: toxicity, cell-based
Settings: human
In short: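 Live cells carried four stains from seeding: Hoechst33342, BioTracker Green Microtubule Cytoskeleton Dye, MitoTracker Red and Annexin V Alexa Fluor 680. They were imaged on a CQ1 microscope at 37°C and 5% CO2 after compound addition. Using CellPathfinder machine-learning gating, cells were split into Hoechst high-intensity objects or normal cells, normal cells into healthy, pyknosed or fragmented nuclei, and pyknosed cells into mitotic or apoptotic; tubulin, mitochondrial-mass and membrane-permeability phenotypes are per cents of healthy-nucleus cells.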

[1] = 12 h, 1 µM, compound concentration 1 uM
[2] = 12 h, 10 µM, compound concentration 10 uM
[3] = 24 h, 1 µM, compound concentration 1 uM
[4] = 24 h, 10 µM, compound concentration 10 uM
[5] = 48 h, 1 µM, compound concentration 1 uM
[6] = 48 h, 10 µM, compound concentration 10 uM

With `Cl.c1ccc2c(c1)CCC[C@H]2Nc1nc2ccccc2[nH]1` the “Population Apoptotic (%)” value [1] was 51.52% and 50%, the “Population Fragmented Nuclei (%)” value [1] was 1.35% and 1.11% and the “Population Healthy Nuclei (%)” value [1] was 89.73% and 86.67%. For the same molecule, the “Population Hoechst High Intensity Objects (%)” value [1] was 0%, the “Population Membrane Permeable-Phenotype (%)” value [1] was 0.9% and 4.49% and the “Population Mitochondria Different-Phenotype (%)” value [1] was 0% and 8.33%. For the same molecule, the “Population Mitotic Cells (%)” value [1] was 48.48% and 50%, the “Population Normal (%)” value [1] was 100% and the “Population Pyknosed Nuclei (%)” value [1] was 8.92% and 12.22%. For the same molecule, the “Population Tubulin-Different-Phenotype (%)” value [1] was 0.9% and 0.64%, the “Total Cell Count” value [1] was 370 and 180 and the “Population Apoptotic (%)” value [2] was 34.15% and 18.18%. The “Population Fragmented Nuclei (%)” value [2] was 1.73% and 1.16%, the “Population Healthy Nuclei (%)” value [2] was 88.15% and 86.13% and the “Population Hoechst High Intensity Objects (%)” value [2] was 0%. The “Population Membrane Permeable-Phenotype (%)” value [2] was 1.96% and 2.01%, the “Population Mitotic Cells (%)” value [2] was 65.85% and 81.82% and the “Population Normal (%)” value [2] was 100%. The “Population Pyknosed Nuclei (%)” value [2] was 10.12% and 12.72%, the “Population Tubulin-Different-Phenotype (%)” value [2] was 1.96% and 2.01% and the “Total Cell Count” value [2] was 405 and 173. For the same molecule, the “Population Apoptotic (%)” value [3] was 36.36% and 51.52%, the “Population Fragmented Nuclei (%)” value [3] was 1.17% and 2.47% and the “Population Healthy Nuclei (%)” value [3] was 92.41% and 83.95%. The “Population Hoechst High Intensity Objects (%)” value [3] was 0.19% and 0%, the “Population Membrane Permeable-Phenotype (%)” value [3] was 0.42% and 2.94% and the “Population Mitochondria Different-Phenotype (%)” value [3] was 0.21% and 7.35%. For the same molecule, the “Population Mitotic Cells (%)” value [3] was 63.64% and 48.48%, the “Population Normal (%)” value [3] was 99.81% and 100% and the “Population Pyknosed Nuclei (%)” value [3] was 6.42% and 13.58%. For the same molecule, the “Population Tubulin-Different-Phenotype (%)” value [3] was 0.21% and 1.47%, the “Total Cell Count” value [3] was 515 and 243 and the “Population Apoptotic (%)” value [4] was 40% and 51.85%. The “Population Fragmented Nuclei (%)” value [4] was 2.23% and 2.74%, the “Population Healthy Nuclei (%)” value [4] was 89.41% and 84.93% and the “Population Hoechst High Intensity Objects (%)” value [4] was 0%. The “Population Membrane Permeable-Phenotype (%)” value [4] was 1.87% and 2.69%, the “Population Mitochondria Different-Phenotype (%)” value [4] was 0.42% and 8.06% and the “Population Mitotic Cells (%)” value [4] was 60% and 48.15%. For the same molecule, the “Population Normal (%)” value [4] was 100%, the “Population Pyknosed Nuclei (%)” value [4] was 8.36% and 12.33% and the “Population Tubulin-Different-Phenotype (%)” value [4] was 1.87% and 1.08%. For the same molecule, the “Total Cell Count” value [4] was 538 and 219, the “Population Apoptotic (%)” value [5] was 36.59% and 47.06% and the “Population Fragmented Nuclei (%)” value [5] was 3.12% and 2.18%. For the same molecule, the “Population Healthy Nuclei (%)” value [5] was 88.61% and 85.44%, the “Population Hoechst High Intensity Objects (%)” value [5] was 0% and the “Population Membrane Permeable-Phenotype (%)” value [5] was 0.46% and 2.27%. The “Population Mitochondria Different-Phenotype (%)” value [5] was 0.11% and 6.25%, the “Population Mitotic Cells (%)” value [5] was 63.41% and 52.94% and the “Population Normal (%)” value [5] was 100%. The “Population Pyknosed Nuclei (%)” value [5] was 8.27% and 12.38%, the “Population Tubulin-Different-Phenotype (%)” value [5] was 0.57% and 0.85% and the “Total Cell Count” value [5] was 992 and 412. For the same molecule, the “Population Apoptotic (%)” value [6] was 41.57% and 48.08%, the “Population Fragmented Nuclei (%)” value [6] was 2.25% and 2.98% and the “Population Healthy Nuclei (%)” value [6] was 88.65% and 82.93%. The “Population Hoechst High Intensity Objects (%)” value [6] was 0% and 0.27%, the “Population Membrane Permeable-Phenotype (%)” value [6] was 1.5% and 3.92% and the “Population Mitochondria Different-Phenotype (%)” value [6] was 0% and 3.92%. The “Population Mitotic Cells (%)” value [6] was 58.43% and 51.92%, the “Population Normal (%)” value [6] was 100% and 99.73% and the “Population Pyknosed Nuclei (%)” value [6] was 9.1% and 14.09%. The “Population Tubulin-Different-Phenotype (%)” value [6] was 1.5% and 2.61% and the “Total Cell Count” value [6] was 978 and 370.
For `CC(=O)NCCc1c(Cc2ccccc2)[nH]c2ccccc12` [LUZINDOLE], the “Population Apoptotic (%)” value [1] was 72% and 100%, the “Population Fragmented Nuclei (%)” value [1] was 25% and 19% and the “Population Healthy Nuclei (%)” value [1] was 65% and 77%. For the same molecule, the “Population Hoechst High Intensity Objects (%)” value [1] was 3% and 2%, the “Population Membrane Permeable-Phenotype (%)” value [1] was 3% and 6% and the “Population Mitochondria Different-Phenotype (%)” value [1] was 4% and 2%. The “Population Normal (%)” value [1] was 96% and 97%, the “Population Pyknosed Nuclei (%)” value [1] was 9% and 3% and the “Population Tubulin-Different-Phenotype (%)” value [1] was 1% and 2%. For the same molecule, the “Total Cell Count” value [1] was 233 and 134, the “Population Apoptotic (%)” value [2] was 81% and 76% and the “Population Fragmented Nuclei (%)” value [2] was 26% and 13%. For the same molecule, the “Population Healthy Nuclei (%)” value [2] was 65% and 78%, the “Population Hoechst High Intensity Objects (%)” value [2] was 2% and 1% and the “Population Membrane Permeable-Phenotype (%)” value [2] was 8% and 5%. The “Population Mitochondria Different-Phenotype (%)” value [2] was 3% and 2%, the “Population Mitotic Cells (%)” value [2] was 18% and 23% and the “Population Normal (%)” value [2] was 97% and 98%. The “Population Pyknosed Nuclei (%)” value [2] was 7%, the “Population Tubulin-Different-Phenotype (%)” value [2] was 4% and 3% and the “Total Cell Count” value [2] was 291 and 179. For the same molecule, the “Population Apoptotic (%)” value [3] was 90% and 88%, the “Population Fragmented Nuclei (%)” value [3] was 19% and 18% and the “Population Healthy Nuclei (%)” value [3] was 68% and 70%. The “Population Hoechst High Intensity Objects (%)” value [3] was 4% and 0%, the “Population Membrane Permeable-Phenotype (%)” value [3] was 2% and 5% and the “Population Mitochondria Different-Phenotype (%)” value [3] was 3% and 1%. The “Population Mitotic Cells (%)” value [3] was 10% and 11%, the “Population Normal (%)” value [3] was 95% and 99% and the “Population Pyknosed Nuclei (%)” value [3] was 12% and 10%. The “Population Tubulin-Different-Phenotype (%)” value [3] was 3% and 4%, the “Total Cell Count” value [3] was 260 and 156 and the “Population Apoptotic (%)” value [4] was 88% and 85%. For the same molecule, the “Population Fragmented Nuclei (%)” value [4] was 25% and 11%, the “Population Healthy Nuclei (%)” value [4] was 66% and 80% and the “Population Hoechst High Intensity Objects (%)” value [4] was 2% and 0%. The “Population Membrane Permeable-Phenotype (%)” value [4] was 6%, the “Population Mitochondria Different-Phenotype (%)” value [4] was 3% and 1% and the “Population Mitotic Cells (%)” value [4] was 12% and 15%. For the same molecule, the “Population Normal (%)” value [4] was 97% and 99%, the “Population Pyknosed Nuclei (%)” value [4] was 7% and 8% and the “Population Tubulin-Different-Phenotype (%)” value [4] was 4% and 3%. For the same molecule, the “Total Cell Count” value [4] was 342 and 236, the “Population Apoptotic (%)” value [5] was 91% and 80% and the “Population Fragmented Nuclei (%)” value [5] was 16% and 11%. For the same molecule, the “Population Healthy Nuclei (%)” value [5] was 74% and 77%, the “Population Hoechst High Intensity Objects (%)” value [5] was 2% and 1% and the “Population Membrane Permeable-Phenotype (%)” value [5] was 3% and 8%. The “Population Mitochondria Different-Phenotype (%)” value [5] was 2% and 1%, the “Population Mitotic Cells (%)” value [5] was 8% and 20% and the “Population Normal (%)” value [5] was 97% and 98%. For the same molecule, the “Population Pyknosed Nuclei (%)” value [5] was 9% and 11%, the “Population Tubulin-Different-Phenotype (%)” value [5] was 2% and 4% and the “Total Cell Count” value [5] was 395 and 217. For the same molecule, the “Population Apoptotic (%)” value [6] was 89% and 100%, the “Population Fragmented Nuclei (%)” value [6] was 21% and 11% and the “Population Healthy Nuclei (%)” value [6] was 69% and 82%. For the same molecule, the “Population Hoechst High Intensity Objects (%)” value [6] was 2% and 1%, the “Population Membrane Permeable-Phenotype (%)” value [6] was 6% and 5% and the “Population Mitochondria Different-Phenotype (%)” value [6] was 3% and 2%. For the same molecule, the “Population Mitotic Cells (%)” value [6] was 10% and 0%, the “Population Normal (%)” value [6] was 97% and 98% and the “Population Pyknosed Nuclei (%)” value [6] was 8% and 5%. For the same molecule, the “Population Tubulin-Different-Phenotype (%)” value [6] was 3% and the “Total Cell Count” value [6] was 446 and 354.
